Consider 3 compounds from ChEMBL document CHEMBL1154124, “Vascular effects of different lipophilic components of "Danshen", a traditional Chinese medicine, in the isolated porcine coronary artery” (2008).

Each structure is given as a SMILES string. Calls of active or inactive are those of the source. The rule behind the calls is not given here.

Common to all, as to details: Sus scrofa
In experiment [1] the test system is Artery. The experiment in a line: Vasorelaxant activity in pig endothelium-intact coronary artery assessed as inhibition of U46619-induced contraction at 50 ug/ml. It counts as functional, tissue-based. In short, it runs like this: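 Porcine coronary rings with endothelium in Krebs-Henseleit solution at 37 °C, gassed with 95% O2/5% CO2, held at 2 g resting tension and equilibrated 100 min. Each ring was contracted twice with KCl 30 mM and relaxed with bradykinin 1 µM. Test material as a PVP complex was given for 30 min, then cumulative U46619 0.1 nM–1 µM. Contraction was expressed as % of the mean KCl response, giving ED50 and Emax; n=8.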

For experiment [2], the system named is Artery. The experiment in a line: Vasorelaxant activity in pig endothelium-intact coronary artery assessed as inhibition of U46619-induced contraction. It counts as functional. Put shortly: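 Endothelium-intact porcine coronary rings at 2 g resting tension in Krebs-Henseleit, 37 °C, gassed with 95% O2/5% CO2. Rings were discarded if the mean KCl 30 mM contraction was under 4 g or bradykinin relaxation under 40%. PVP K30-complexed sample was given for 30 min. Cumulative U46619 was then added (0.1 nM to 1 µM). ED50 and Emax use % of the mean KCl 30 mM contraction; n = 8, separate hearts.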

In experiment [3] the test system is Artery. The experiment in a line: Vasorelaxant activity in pig endothelium-intact coronary artery assessed as reversible inhibition of U46619-induced contraction at 1 uM. It counts as functional, tissue-based.
Experiment [4] deals with Artery. The experiment is described as follows: Vasorelaxant activity in pig endothelium-denuded coronary artery assessed as inhibition of 5-hydroxytryptamine-induced contraction at 15 ug/ml. It counts as functional, tissue-based. Put shortly: (§1)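 Endothelium-removed porcine coronary rings at 2 g resting tension in Krebs-Henseleit, 37 °C, 95% O2/5% CO2. Each ring was primed twice with KCl 30 mM and relaxed with bradykinin 1 µM. Test material, as a PVP K30 complex, was given for 30 min. Stepwise contractions were then made with 5-HT (10 nM to 10 µM), U46619 (0.1 nM to 1 µM) or KCl (10-70 mM). Tension is % of the mean of the two KCl 30 mM contractions; n = 7-11.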

Experiment [5] deals with Artery. The experiment is described as follows: Vasorelaxant activity in pig endothelium-denuded coronary artery assessed as inhibition of U46619-induced contraction at 15 ug/ml. Format: functional, tissue-based. Put shortly: as §1
In experiment [6] the test system is Artery. The experiment in a line: Vasorelaxant activity in pig endothelium-denuded coronary artery assessed as inhibition of potassium chloride-induced contraction at 50 ug/ml. Format: functional, tissue-based. In short, it runs like this:
as §1

With `Cc1coc2c1C(=O)C(=O)c1c-2ccc2c1CCCC2(C)C` [TANSHINONE IIA], in the experiment with Artery [1], the outcome was Active. The maximum response (Emax) in the experiment with Artery [2] came out at 92.9%.
`C[C@H]1COC2=C1C(=O)C(=O)c1c2ccc2c1CCCC2(C)C` [CRYPTOTANSHINONE]: the outcome in the experiment with Artery [1] was Active. Besides, the maximal effect (Emax) in the experiment on Artery [2] worked out at 64.9%.
Consider `CC1(C)CCCc2c1ccc1c2C(=O)C(=O)c2c(CO)coc2-1` [PRZEWAQUINONE A], for which the result in the experiment with Artery [3], in the experiment on Artery [4], in the experiment on Artery [5] and in the experiment with Artery [6] was Active. The Emax in the experiment with Artery [2] stood at 29.2%.

What is called Emax is the size of the effect at its maximum, as opposed to the concentration needed.
